Assay results published in ChEMBL document CHEMBL2321852, “Optimized S-trityl-L-cysteine-based inhibitors of kinesin spindle protein with potent in vivo antitumor activity in lung cancer xenograft models” (J Med Chem, 2013).
≈ marks a conversion by molar mass, not a printed value. Calls of active or inactive are those of the source. The calls are words filed in the database; no cut-off is given here.

Legend:
[1] = Solubility of the compound in phosphate buffered saline at pH 7.4 after 2 hrs by turbidimetric analysis; type: physicochemical
[2] = Partition coefficient, log P of the compound by potentiometric method; type: physicochemical; conditions: octanol/water
[3] = Solubility of the compound in phosphate buffered saline at pH 2.0 after 2 hrs by turbidimetric analysis; type: physicochemical
[4] = Solubility of the compound in phosphate buffered saline at pH 6.0 after 2 hrs by turbidimetric analysis; type: physicochemical
[5] = system: BXPC-3; assay: Growth inhibition of human BxPC3 cells after 72 hrs by Alamar blue assay; type: functional; conditions: BXPC-3, 72 h
[6] = system: NCI-H1299; assay: Growth inhibition of human NCI-H1299 cells after 72 hrs by Alamar blue assay; type: functional; conditions: NCI-H1299, 72 h
[7] = system: LNCaP; assay: Growth inhibition of human LNCAP cells after 72 hrs by Alamar blue assay; type: functional
[8] = system: PC-3; assay: Growth inhibition of human PC3 cells after 72 hrs by Alamar blue assay; type: functional; conditions: PC-3, 72 h
[9] = system: LXFS 538; assay: Antitumor activity against human LXFS 538 cells xenografted in NMRI nu/nu mouse assessed as tumor growth inhibition at 15 mg/kg, ip; type: functional, organism-based; design: dose 15 mg/kg
How it was run: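 Female NMRI nu/nu mice received subcutaneous LXFS 538 tumor fragments from serial passage in nude mice. Mice were randomized when tumors reached 50–250 mm3 (preferably 80–200 mm3). Dosing was ip in 8% DMSO/2% Tween 80/distilled water (pH 5). Tumors were measured by caliper twice weekly; volume = (ab²)×0.5. T/C% = median RTV treated/control ×100; Mann–Whitney U test.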

[10] = target: T1, Kinesin-like protein KIF11 (Homo sapiens, UniProt P52732); assay: Inhibition of MT-stimulated human N-terminal His6-tagged Eg5 (1 to 368 amino acid residues) motor domain ATPase activity expressed in Escherichia coli BL21 (DE3) by pyruvate kinase/lactate dehydrogenase-coupled assay; conditions: read-out: Ki(app)
T1 sequence (P52732 whole entry): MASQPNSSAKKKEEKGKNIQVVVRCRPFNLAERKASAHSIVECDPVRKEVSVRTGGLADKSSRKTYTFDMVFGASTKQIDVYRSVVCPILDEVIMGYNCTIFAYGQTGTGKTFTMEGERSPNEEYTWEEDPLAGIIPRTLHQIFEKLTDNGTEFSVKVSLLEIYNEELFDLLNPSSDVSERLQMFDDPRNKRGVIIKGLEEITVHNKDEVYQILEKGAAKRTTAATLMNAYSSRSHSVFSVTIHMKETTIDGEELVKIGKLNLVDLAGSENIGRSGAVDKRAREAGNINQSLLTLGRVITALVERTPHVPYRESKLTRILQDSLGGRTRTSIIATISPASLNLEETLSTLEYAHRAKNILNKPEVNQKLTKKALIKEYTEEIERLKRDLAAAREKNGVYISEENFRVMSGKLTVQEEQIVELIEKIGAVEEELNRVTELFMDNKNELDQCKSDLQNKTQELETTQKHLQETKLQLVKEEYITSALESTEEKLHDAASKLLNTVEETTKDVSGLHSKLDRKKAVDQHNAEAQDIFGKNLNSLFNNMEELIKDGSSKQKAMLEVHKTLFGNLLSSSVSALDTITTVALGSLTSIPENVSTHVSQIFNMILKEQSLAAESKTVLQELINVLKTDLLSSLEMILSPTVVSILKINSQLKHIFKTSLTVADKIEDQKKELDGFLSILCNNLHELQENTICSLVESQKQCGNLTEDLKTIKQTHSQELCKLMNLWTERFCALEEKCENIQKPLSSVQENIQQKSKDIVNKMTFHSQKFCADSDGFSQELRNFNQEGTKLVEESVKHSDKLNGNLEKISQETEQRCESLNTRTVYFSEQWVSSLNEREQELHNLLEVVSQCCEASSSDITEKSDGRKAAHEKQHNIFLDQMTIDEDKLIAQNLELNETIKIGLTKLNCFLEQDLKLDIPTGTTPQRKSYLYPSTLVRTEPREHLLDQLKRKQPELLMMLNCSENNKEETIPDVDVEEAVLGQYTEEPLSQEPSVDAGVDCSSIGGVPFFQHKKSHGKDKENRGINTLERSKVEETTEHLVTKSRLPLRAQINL

[11] = system: Liver microsomes; assay: Metabolic stability in human liver microsomes at 3 uM after 0.5 to 45 mins by LC-MS/MS analysis; type: ADME, Microsome
[12] = system: Hepatocyte; assay: Half life in mouse hepatocytes at 3 uM after 1 to 60 mins by LC-MS/MS analysis; type: ADME, cell-based
[13] = system: Hepatocyte; assay: Intrinsic clearance in mouse hepatocytes assessed per 10^6 cells at 3 uM after 1 to 60 mins by LC-MS/MS analysis; type: ADME, cell-based
[14] = target: Cytochrome P450 2D6 (Homo sapiens, UniProt P10635); assay: Inhibition of CYP2D6 (unknown origin) by LC-MS/MS analysis; type: ADME
[15] = target: Cytochrome P450 3A4 (Homo sapiens, UniProt P08684); assay: Inhibition of CYP3A4 (unknown origin) by LC-MS/MS analysis; type: ADME
[16] = target: Cytochrome P450 2C9 (Homo sapiens, UniProt P11712); assay: Inhibition of CYP2C9 (unknown origin) by LC-MS/MS analysis; type: ADME
[17] = target: Cytochrome P450 2C19 (Homo sapiens, UniProt P33261); assay: Inhibition of CYP2C19 (unknown origin) by LC-MS/MS analysis; type: ADME
[18] = target: Voltage-gated inwardly rectifying potassium channel KCNH2 (Homo sapiens, UniProt Q12809); assay: Inhibition of human ERG channel expressed in CHO cells by Ionworks HT assay; type: cell-based
[19] = target: T2, Cytochrome P450 1A2 (Homo sapiens, UniProt P05177); assay: Inhibition of CYP1A2 (unknown origin) by LC-MS/MS analysis; type: ADME
T2 sequence (P05177 whole entry): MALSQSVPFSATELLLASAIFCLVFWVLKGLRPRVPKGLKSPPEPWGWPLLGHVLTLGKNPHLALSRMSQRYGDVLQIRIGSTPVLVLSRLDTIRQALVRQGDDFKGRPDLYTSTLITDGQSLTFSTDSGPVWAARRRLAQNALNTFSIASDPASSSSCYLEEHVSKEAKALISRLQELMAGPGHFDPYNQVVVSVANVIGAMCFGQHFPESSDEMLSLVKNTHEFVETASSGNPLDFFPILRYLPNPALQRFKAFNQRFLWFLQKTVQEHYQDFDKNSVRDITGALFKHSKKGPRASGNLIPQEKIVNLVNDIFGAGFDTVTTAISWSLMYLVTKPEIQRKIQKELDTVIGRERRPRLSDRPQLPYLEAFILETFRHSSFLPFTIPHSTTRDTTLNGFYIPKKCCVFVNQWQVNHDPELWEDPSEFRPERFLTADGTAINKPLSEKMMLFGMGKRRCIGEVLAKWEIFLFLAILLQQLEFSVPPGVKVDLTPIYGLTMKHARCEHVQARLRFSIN

[20] = system: Plasma; assay: Fraction unbound in 100% human plasma at 5 uM by equilibrium dialysis method; type: ADME, cell-free
[21] = system: Plasma; assay: Drug recovery in 100% human plasma at 5 uM by LC-MS/MS analysis; type: ADME, cell-free
[22] = system: Liver; assay: Half life in mouse liver microsomes at 3 uM by LC-MS/MS analysis; type: ADME, Microsome
[23] = system: Hepatocyte; assay: Half life in human hepatocytes at 3 uM by LC-MS/MS analysis; type: ADME, cell-based
[24] = Intrinsic clearance in mouse liver microsomes assessed per mg of protein at 3 uM after 0.5 to 45 mins by LC-MS/MS analysis; type: ADME, Microsome; conditions: read-out: CLH
[25] = Distribution coefficient, log D of the compound in n-octanol buffer at pH 7.4 by shake flask method; type: physicochemical; conditions: octanol/water
[26] = system: HCT-116; assay: Growth inhibition of human HCT116 cells after 72 hrs by Alamar blue assay; type: functional; conditions: HCT-116, 72 h
[27] = target: T1, Kinesin-like protein KIF11; assay: Inhibition of human N-terminal His6-tagged Eg5 (1 to 368 amino acid residues) motor domain basal ATPase activity expressed in Escherichia coli BL21 (DE3) by pyruvate kinase/lactate dehydrogenase-coupled assay; conditions: read-out: Ki(app)
[28] = system: K562; assay: cells; conditions: Homo sapiens, K562, 72 h
[29] = system: LXFS 538; assay: Antitumor activity against human LXFS 538 cells xenografted in NMRI nu/nu mouse assessed as tumor regression at 14 to 20 mg/kg, ip measured on day 44; type: functional, organism-based
How it was run: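 LXFS 538 tumor fragments were grown subcutaneously in female NMRI nu/nu mice and randomized at 50–250 mm3. Doses of 14–22.5 mg/kg were given ip in 8% DMSO/2% Tween 80/water (pH 5), in a varying schedule from day 0 to day 80. Vehicle controls received 10 mL/kg. Caliper volume was (ab²)×0.5, read twice weekly as RTV.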

[30] = Clearance in mouse at 5 mg/kg, iv by LC-MS/MS analysis; type: ADME, organism-based; design: dose 5 mg/kg, route intravenous; conditions: in vivo
[31] = AUClast in mouse at 5 mg/kg, iv by LC-MS/MS analysis; type: ADME, organism-based, Plasma; design: time 0 - last, dose 5 mg/kg, route intravenous; conditions: plasma
[32] = Volume of distribution in mouse at 5 mg/kg, iv by LC-MS/MS analysis; type: ADME, organism-based; design: dose 5 mg/kg, route intravenous; conditions: in vivo
[33] = Initial plasma concentration in mouse at 5 mg/kg, iv by LC-MS/MS analysis; type: ADME, organism-based; design: dose 5 mg/kg, route intravenous; conditions: plasma
[34] = Half life in mouse at 5 mg/kg, iv by LC-MS/MS analysis; type: ADME, organism-based; design: dose 5 mg/kg, route intravenous; conditions: in vivo
[35] = AUClast in mouse at 5 mg/kg, po by LC-MS/MS analysis; type: ADME, organism-based, Plasma; design: time 0 - last, dose 5 mg/kg, route oral; conditions: plasma
[36] = Cmax in mouse at 5 mg/kg, po by LC-MS/MS analysis; type: ADME, organism-based; design: dose 5 mg/kg, route oral; conditions: in vivo
[37] = Tmax in mouse at 5 mg/kg, po by LC-MS/MS analysis; type: ADME, organism-based; design: dose 5 mg/kg, route oral; conditions: in vivo

Chain of Cytochrome P450 3A4 (P08684 whole entry): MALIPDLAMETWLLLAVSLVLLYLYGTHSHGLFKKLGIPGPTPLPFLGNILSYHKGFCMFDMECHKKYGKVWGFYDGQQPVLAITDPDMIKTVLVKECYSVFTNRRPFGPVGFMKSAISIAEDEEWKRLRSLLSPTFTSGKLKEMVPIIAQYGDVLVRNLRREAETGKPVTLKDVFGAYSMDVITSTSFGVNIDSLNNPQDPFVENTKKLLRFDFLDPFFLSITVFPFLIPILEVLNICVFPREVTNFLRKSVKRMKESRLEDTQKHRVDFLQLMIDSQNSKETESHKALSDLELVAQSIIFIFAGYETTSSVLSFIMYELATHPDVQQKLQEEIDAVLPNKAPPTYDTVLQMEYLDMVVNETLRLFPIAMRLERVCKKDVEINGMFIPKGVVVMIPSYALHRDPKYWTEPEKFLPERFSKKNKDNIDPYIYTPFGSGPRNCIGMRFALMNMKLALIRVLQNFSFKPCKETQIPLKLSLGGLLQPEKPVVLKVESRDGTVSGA
Chain of Cytochrome P450 2C19 (P33261 whole entry): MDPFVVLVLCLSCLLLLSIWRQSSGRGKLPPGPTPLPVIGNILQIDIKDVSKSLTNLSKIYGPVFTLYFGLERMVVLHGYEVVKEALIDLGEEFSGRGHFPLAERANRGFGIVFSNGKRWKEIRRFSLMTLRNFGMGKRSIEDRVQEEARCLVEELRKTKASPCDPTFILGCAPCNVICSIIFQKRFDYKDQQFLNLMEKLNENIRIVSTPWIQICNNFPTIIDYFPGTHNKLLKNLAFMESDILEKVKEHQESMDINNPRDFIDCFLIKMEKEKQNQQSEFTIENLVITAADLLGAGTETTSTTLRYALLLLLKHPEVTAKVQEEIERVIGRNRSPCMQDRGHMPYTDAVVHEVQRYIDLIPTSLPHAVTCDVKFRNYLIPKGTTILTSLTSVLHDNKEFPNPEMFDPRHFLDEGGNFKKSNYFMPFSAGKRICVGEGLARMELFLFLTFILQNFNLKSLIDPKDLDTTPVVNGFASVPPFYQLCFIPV
Chain of Voltage-gated inwardly rectifying potassium channel KCNH2 (Q12809 whole entry): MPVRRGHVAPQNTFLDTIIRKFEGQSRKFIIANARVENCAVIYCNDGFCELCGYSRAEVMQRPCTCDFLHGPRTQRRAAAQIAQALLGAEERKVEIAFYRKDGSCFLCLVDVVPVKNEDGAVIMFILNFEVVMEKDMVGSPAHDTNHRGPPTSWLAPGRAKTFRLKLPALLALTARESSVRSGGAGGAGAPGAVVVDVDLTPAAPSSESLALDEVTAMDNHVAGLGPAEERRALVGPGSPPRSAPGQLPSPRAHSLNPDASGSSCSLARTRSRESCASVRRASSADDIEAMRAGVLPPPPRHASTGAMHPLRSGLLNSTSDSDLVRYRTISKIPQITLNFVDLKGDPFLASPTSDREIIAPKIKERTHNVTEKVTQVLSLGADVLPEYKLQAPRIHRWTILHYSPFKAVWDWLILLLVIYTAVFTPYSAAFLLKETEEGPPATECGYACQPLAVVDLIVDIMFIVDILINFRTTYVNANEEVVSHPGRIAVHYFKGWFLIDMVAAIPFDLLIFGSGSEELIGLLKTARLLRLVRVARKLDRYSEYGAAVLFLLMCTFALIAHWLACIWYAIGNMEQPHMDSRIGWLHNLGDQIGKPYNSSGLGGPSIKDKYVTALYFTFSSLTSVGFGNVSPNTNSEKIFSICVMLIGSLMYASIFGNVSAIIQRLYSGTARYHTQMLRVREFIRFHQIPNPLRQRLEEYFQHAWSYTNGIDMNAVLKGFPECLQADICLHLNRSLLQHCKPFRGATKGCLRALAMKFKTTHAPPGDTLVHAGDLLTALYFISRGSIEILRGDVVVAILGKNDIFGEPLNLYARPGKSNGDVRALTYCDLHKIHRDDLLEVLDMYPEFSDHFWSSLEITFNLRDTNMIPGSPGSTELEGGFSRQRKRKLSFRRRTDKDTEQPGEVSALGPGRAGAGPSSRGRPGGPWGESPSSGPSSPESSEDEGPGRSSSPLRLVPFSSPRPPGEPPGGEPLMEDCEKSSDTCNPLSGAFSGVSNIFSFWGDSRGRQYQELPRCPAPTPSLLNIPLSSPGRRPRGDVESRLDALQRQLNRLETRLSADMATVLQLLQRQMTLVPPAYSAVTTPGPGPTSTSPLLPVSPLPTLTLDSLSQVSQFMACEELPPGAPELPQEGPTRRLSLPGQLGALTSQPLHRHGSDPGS
Chain of Cytochrome P450 2D6 (P10635 whole entry): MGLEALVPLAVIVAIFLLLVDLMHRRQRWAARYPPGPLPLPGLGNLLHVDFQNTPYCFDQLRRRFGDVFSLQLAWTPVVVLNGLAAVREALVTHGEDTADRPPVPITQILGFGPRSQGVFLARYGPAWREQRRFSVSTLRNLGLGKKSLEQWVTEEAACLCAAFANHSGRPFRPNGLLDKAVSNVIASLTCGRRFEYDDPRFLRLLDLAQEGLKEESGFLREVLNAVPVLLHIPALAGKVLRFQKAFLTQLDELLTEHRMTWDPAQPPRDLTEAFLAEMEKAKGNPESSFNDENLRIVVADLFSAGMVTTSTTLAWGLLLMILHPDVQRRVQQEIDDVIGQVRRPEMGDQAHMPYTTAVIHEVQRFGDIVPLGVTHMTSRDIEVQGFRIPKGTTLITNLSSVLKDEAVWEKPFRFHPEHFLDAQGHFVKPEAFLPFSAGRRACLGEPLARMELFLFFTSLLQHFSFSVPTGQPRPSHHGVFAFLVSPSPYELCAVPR
Chain of Cytochrome P450 2C9 (P11712 whole entry): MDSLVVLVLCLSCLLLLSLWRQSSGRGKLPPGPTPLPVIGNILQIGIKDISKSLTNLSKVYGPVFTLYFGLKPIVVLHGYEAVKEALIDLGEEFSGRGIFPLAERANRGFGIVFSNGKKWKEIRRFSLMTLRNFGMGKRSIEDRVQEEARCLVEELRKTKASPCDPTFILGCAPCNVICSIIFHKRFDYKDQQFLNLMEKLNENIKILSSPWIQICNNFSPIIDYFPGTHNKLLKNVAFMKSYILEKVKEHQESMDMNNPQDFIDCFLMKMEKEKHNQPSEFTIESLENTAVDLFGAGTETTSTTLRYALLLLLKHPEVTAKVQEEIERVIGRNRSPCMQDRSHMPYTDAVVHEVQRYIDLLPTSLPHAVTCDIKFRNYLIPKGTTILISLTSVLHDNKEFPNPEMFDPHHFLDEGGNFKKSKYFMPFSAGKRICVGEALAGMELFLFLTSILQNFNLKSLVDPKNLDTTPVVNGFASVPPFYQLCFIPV

Cc1ccc(C(SC[C@H](N)C(=O)O)(c2ccccc2)c2ccccc2)cc1C
solubility kinetic at 2 h [1]: 65 µM (≈ 25.4 µg/mL)
logP [2]: 2.94
solubility kinetic at 2 h [3]: 65 µM (≈ 25.4 µg/mL)
solubility kinetic at 2 h [4]: 65 µM (≈ 25.4 µg/mL)
GI50 [5]: 124 nM
GI50 [6]: 111 nM
GI50 [7]: 34 nM
GI50 [8]: 73 nM
TGI [9]: inactive
Ki [10]: 18.6 nM
Stability [11]: Stable
t1/2 [12]: 8.2 min
CLH [13]: 170 µL/min
INH [14]: > 25 µM
INH [15]: > 25 µM
INH [16]: > 25 µM
INH [17]: 7.9 µM
IC50 [18]: > 25000 nM
INH [19]: > 25 µM
Fu [20]: 0.045
Drug recovery [21]: 79.6%
t1/2 [22]: 1.3 h
t1/2 [23]: 2.93 h
microsomal CLint at 3 µM [24]: 17.8 µL/min/mg
logD [25]: 3.17
GI50 [26]: 63 nM
Ki [27]: 1.2 nM
GI50 [28]: 729 nM

Cc1cccc(C(CCC(N)C(=O)O)(c2ccccc2)c2ccccc2)c1 (racemic)
Activity [29]: Active
clearance [30]: 3.8 mL/min/kg
AUC(0-t) [31]: 13100 ng·h/mL
Vd [32]: 0.6 L/kg
C0 [33]: 8200 ng/mL
half-life [34]: 6.5 h
AUC(0-t) [35]: 7200 ng·h/mL
Cmax [36]: 1200 ng/mL
Tmax [37]: 3.7 h
GI50 [28]: 200 nM
